An excerpt weighted towards active compounds, which were near 2.6% of everything screened.
Vif imaging: HIV Vif self-association inhibitors, primary screen, imaging, HEK293T, single point. HEK293T cells, Vif self-association by quenched fluorescence, 24 h. inhibition, % at 7.49 µM. 0.35% of 340,000 active. AID 602346, 2012; in the data active = inhibition above about 50%, passing the limit was not always enough; inconclusive = no clear call, values can overlap the other calls; inactive = below about 31%
XiGFP reactiv: activators of inactive X chromosome reactivation, primary screen, imaging, XiGFP fibroblasts, GFP high-content imaging, set 2. XiGFP mouse fibroblasts, % GFP-positive cells imaging, 3 d; cells co-treated with 5-aza-dC sensitizer; scaled so ellipticine positive control = 100%. activation, % at 7.58 µM. 0.055% of 360,000 active;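 active = mean normalized replicate activation at least 10% and every replicate at or above 10%; inconclusive = only one of the two criteria met; inactive = mean below 10% and not all replicates reach 10%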;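 also: 0% = median of on-plate neutral control wells and 100% = ellipticine 6 µM median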
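System: XiGFP fibroblasts, SV40-immortalized. Medium: DMEM plus 5-aza-dC sensitizer. Doses: single point. Timing: 3 d treatment, 15 min room-temperature fixation. Control set: ellipticine 6 µM.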
MITF TRPM1 HTS: activators of MITF-driven TRPM1 promoter reporter, primary screen, cell-based, SK-MEL-5, luciferase, single point; SK-MEL-5 TRPM1-promoter luciferase, 24 h; % of positive control, neutral wells = 0; activation, % at 12.5 µM; AID 588334, 2011; 0.75% of 300,000 active;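 active = mean activation of at least 80% with every replicate also reaching 80%; inconclusive = mean reaches 80% but some replicate falls short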;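 also: 0% = neutral control wells and 100% = parthenolide positive control wells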
esBAF inh: Bmi1 luciferase reporter increase in mESCs, primary screen, esBAF inhibitor project, mouse ES cells, Bmi1 luciferase knock-in, single point; 24 h; 100% = twice the neutral-well signal; reporter increase, % at 12.5 µM; 2% of 350,000 active; AID 602393, 2012; in the data active = activation above about 40%; inconclusive = no clear call, values can overlap the other calls;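 also: 0% = median of the plate's neutral control wells and 100% = double that signal; a rise in the Bmi1 reporter signal indicates esBAF inhibition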
Wnt act: Wnt/beta-catenin pathway activators, primary screen, cell-based, plate reader, single point. Wnt/beta-catenin reporter cell assay, activator. activation, % at 9.35 µM. 1.2% of 300,000 active; in the data active = activation above about 30%, passing the limit was not always enough; inconclusive = no clear call, values can overlap the other calls;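 also: 0% = neutral control wells and 100% = positive control wells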
The depositor's hits bear a star; i = inactive; ? = inconclusive; · = not tested or not shown.

SMILES | Vif imaging | XiGFP reactiv | MITF TRPM1 HTS | esBAF inh | Wnt act
O=C(/C=C/Nc1ccccc1F)c1ccc(Br)cc1 | · | 0 | 32 | · | 46*
O=C(Nc1ccc2c(c1)CCC2)Nc1ccccc1F | 1 | 0 | 108* | 5 | 27
C[C@H]1CN([C@@H](C)CO)C(=O)c2cc(NS(=O)(=O)c3ccc(Cl)cc3)ccc2O[C@@H]1CN(C)S(=O)(=O)c1ccccc1 | · | 0 | · | 1 | ·
CCC(=O)N1CC(=O)N2[C@@H](CO)[C@H](c3ccc(C#CCc4ccccc4)cc3)[C@@H]2C1 | · | 0 | · | · | ·
COC(=O)C(C)N1C(=O)S/C(=C/c2cc(C)n(-c3ccccn3)c2C)C1=O (stereo not drawn) | · | · | 20 | -9 | 57*
CCOc1ccccc1OCC(=O)Nc1cc(C)on1 | -1 | 0 | 12 | 3 | 0
Cn1ccnc1SCC(=O)c1ccc(OC(F)F)cc1 | 4 | 0 | 64 | 37 | 12
O=C1N[C@H](c2ccccc2)COCc2cn(nn2)CC[C@H]1Cc1ccc(C(F)(F)F)cc1 | · | 0 | · | · | ·
CC(=O)Nc1cccc2c1O[C@@H](CN(C)C)[C@@H](C)CN(C)C2=O | · | 0 | · | · | ·
CCOc1nc(-c2ccc(OC)cc2)ccc1-c1noc(C)n1 | -17 | · | 9 | 2 | ·
C[C@@H]1CN([C@H](C)CO)C(=O)c2ccccc2-c2ccccc2CO[C@H]1CN(C)C(=O)Oc1ccccc1 | · | 0 | · | 6 | ·
O=[N+]([O-])c1ccc2nc(-c3ccc(Cl)cc3)n(OCc3ccccc3)c2c1 | -13 | · | · | 68* | 65*
Oc1[nH]c2ccccc2c1N=Nc1ccccc1Cl | -6 | 0 | 24 | · | -2
O=C(N/N=C/c1cccc2ccccc12)c1cccs1 | -3 | 0 | 56 | 67* | 34*
CO[C@@H]1CC[C@@H]2CCN(C)C(=O)[C@@H](C)[C@H](OC)CN(C)C(=O)c3cccc(C#N)c3OC[C@@H]1O2 | · | 0 | · | 3 | ·
CCOC(=O)COn1c(=O)c(-c2ccc(F)cc2)[n+]([O-])c2ccccc21 | -16 | 0 | · | -4 | -2
Cc1cccc(-n2ncc3c(N4CCC5(CC4)OCCO5)ncnc32)c1 | 13 | 0 | 73 | 54* | 16
Cc1ccc(-n2[nH]c(C)c(/C=C3/C=Nc4ccccc43)c2=O)cc1C | 0 | · | 8 | 54* | -2
O=C(c1ccc(Cl)cc1)N1CCn2c1nc1ccccc12 | -4 | 0 | 62 | 49* | 2
O=C(Nc1ccccc1F)Nc1ccccc1F | -4 | 0 | 41 | 56* | 54*
COc1ccccc1Nc1nc2ccccc2n2cnnc12 | 4 | 0 | 29 | 20 | 2
C[C@@H]1CCCCO[C@@H](CN(C)C(=O)CCC(F)(F)F)[C@@H](C)CN([C@@H](C)CO)C(=O)c2cc(NC(=O)CCC(F)(F)F)ccc2O1 | · | 0 | · | 1 | ·
CCOC(=O)C1CCN(C(=O)c2ccc(N(C)S(C)(=O)=O)cc2)CC1 | 7 | · | 3 | 7 | ·
COc1ccc2c(CN3CCN(c4ccccc4OC)CC3)cc(=O)oc2c1 | 40 | 0 | · | 5 | -4
CO[C@H]1CN(C)C(=O)c2ccc(NC(=O)c3ccc4c(c3)OCO4)cc2OC[C@H](C)NC[C@H]1C | · | 0 | · | 0 | ·
SMILES | Vif imaging | XiGFP reactiv | MITF TRPM1 HTS | esBAF inh | Wnt act
Cc1cccc(C(=O)Nc2sc(C)c(-c3ccccc3)c2C#N)c1 | · | · | 64 | 49* | ·
COc1ccc(C2=NN(C(=O)CN3CCOCC3)C(c3nc4ccccc4[nH]3)C2)cc1 (stereo not drawn) | -4 | 0 | 35 | 59* | ?
CCOc1ccc(Nc2nc(-c3cccnc3)cs2)cc1 | -2 | 0 | · | 50* | 14
O=C(Nc1cccc(O)c1)c1cccc(C(=O)Nc2cccc(O)c2)c1 | -6 | 0 | · | -9 | 2
Cc1ccc(C)c(OCC(=O)Nc2cccc(C(=O)O)c2)c1C | -13 | · | · | ? | 37*
Cc1ccc(-n2c([O-])nc(-[n+]3ccccc3)c2C=O)cc1 | 51* | · | -8 | -2 | ·
Cc1ccccc1C(=O)O/N=C(\N)Cc1cccs1 | -3 | 0 | 94* | 53* | 17
CCCCC#Cc1ccc2c(c1)COc1c3ccccc3nn1-2 | · | 0 | 13 | 71* | 23
COc1ccc(OCCSc2nc(N)cc(N)n2)cc1 | -3 | · | 95* | 67* | 2
COc1cccc(/C=C2\N=C3CCCCCN3C2=O)c1 | 3 | · | -1 | 3 | 36*
Cc1cc(-c2nnc(SCC(=O)Nc3ccccc3F)n2N)n[nH]1 | -4 | 0 | -3 | 1 | 0
Nc1c2c(=O)oc(-c3ccccc3)cc2nn1-c1ccccc1 | -6 | · | · | 70* | ·
CCC(C)NC(=O)c1cc(-c2ccc3c(c2)OCO3)on1 (stereo not drawn) | 12 | 0 | 88* | 3 | 41*
COc1ccc2c(c1)CC/C2=N\OC(=O)c1ccccc1C | 3 | 0 | 117* | · | 3
CC(Cc1cccnc1)NC(=O)c1cc(COc2c(F)cccc2F)on1 (stereo not drawn) | -4 | 0 | -2 | · | 1
O=C(NNC(=S)Nc1ccccc1Cl)c1ccccc1Cl | · | 0 | 78 | 53* | 26
CCCC(=O)N1CC2(C1)CN(C(=O)Cc1ccccn1)[C@@H](CO)c1[nH]c3cc(OC)ccc3c12 | · | 0 | · | · | ·
O=C(O)c1cccc2c1-c1ccccc1/C2=N\Nc1ccccc1 | 9 | 0 | 62 | 63* | 25
COc1cccc2sc(Nc3nnc(-c4ccc(F)cc4)o3)nc12 | · | 0 | -14 | 23 | -7
C[C@@H]1CN([C@H](C)CO)C(=O)c2cccc(NC(=O)Nc3ccc(C(F)(F)F)cc3)c2O[C@H]1CN(C)C(=O)Nc1ccccc1 | · | 0 | · | 6 | ·
Cc1nn(-c2ccccc2)c(C)c1C(=O)OCC(=O)Nc1ccccc1F | -3 | 0 | 100* | 36 | 44*
O=C(COc1ccccc1Cl)Nc1ccc(Cl)cn1 | 1 | · | · | 30 | 52*
[O-][N+](=Cc1ccccc1)c1ccc(Cl)cc1 | -8 | 0 | 71 | · | 38*
O=C(Nc1ccc(Cl)cc1)Nc1ccc(Br)cn1 | 18 | 0 | 94* | ? | 2
COc1cccc(C(C)(O)c2nc(-c3ccccc3OC)cs2)c1 (stereo not drawn) | 57* | 0 | · | 1 | -3

Screens from PubChem.
